Assay results taken from publication PMC9026613 (Current Therapeutic Research, Clinical and Experimental, 2022).
Like-named read-outs stand apart in the source and are kept apart here.

Legend:
[1] = Pharmacokinetics of dasiglucagon in plasma after IV or SC dosing, Phase I trial; format: in vivo, human
Method in brief: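 Single IV doses of 0.03, 0.1, 0.3, 0.6 or 1.5 mg from a 4 mg/mL solution diluted with vehicle, after a fast of ≥8 h. One cohort got 0.6 mg SC into the abdomen by prefilled syringe. Plasma sampled over 4 h (IV) or 5 h (SC). Dose proportionality by log–log power-model regression (90% CI of slope). Absolute bioavailability from a linear model of AUC, SC versus IV 0.6 mg.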

plasma glucose [2] = experiment: Plasma glucose response; format: in vivo, human
healthy volunteers [3] = format: in vivo, human
healthy volunteers [4] = experiment: Cardiac repolarization: by-time point analysis of QTcF; format: in vivo, human; conditions: least squares mean
Method in brief: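 Single IV dose of test compound or placebo. Continuous Holter 12-lead ECG with supine rest ≥15 min. Extractions at 45, 30 and 15 min predose and at 5–240 min and 24 h postdose, up to 10 nonoverlapping 10-s replicates per point. Lead II was primary. QTcF=QT/RR^1/3. Analysed in a linear mixed-effects model on ΔQTcF (fixed: time, treatment, interaction; baseline covariate), placebo pooled.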

healthy volunteers [5] = experiment: Concentration-QTc analysis, linear mixed-effects model; format: in vivo, human; conditions: not significant at the 0.1 level
healthy volunteers [6] = experiment: Concentration-QTc analysis, Emax model; format: in vivo, human; conditions: for ΔΔQTcF estimate at geometric mean Cmax: Emax model prediction, mean (90% CI)
Method in brief: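 Placebo-adjusted ΔQTcF for each subject and time point = individual ΔQTcF minus the estimated time effect at that point. ΔΔQTcF predicted at the geometric mean peak concentration per dose.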

healthy volunteers [7] = format: in vivo, human; remark: listed apart in the source
Method in brief: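 Single IV (0.03–1.5 mg) or SC (0.6 mg) dose, or IV placebo. Safety was monitored throughout the study by AE recording, vital signs, clinical laboratory tests, physical examination, 12-lead ECG and injection-site reaction checks. TEAEs were tallied per participant by treatment.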

healthy volunteers [8] = experiment: Antidasiglucagon antibody assessment; design: species or system human; conditions: in vivo
[9] = 0.6 mg single subcutaneous dose, other clinical trials; ref not given; cited from earlier work
[10] = test system: 8 different human cardiac ion channels (including human ether-a-go-go related gene [hERG]); conditions: 8 channels including hERG; nonclinical studies, ref not given; cited from earlier work
dogs = conditions: cardiovascular telemetry; nonclinical studies, ref not given; cited from earlier work
[11] = cited from earlier work
plasma glucose [12] = conditions: following insulin-induced hypoglycemia; cited from earlier work

CC(C)C[C@H](NC(=O)[C@H](Cc1c[nH]c2ccccc12)NC(=O)[C@H](CCCCN)NC(=O)[C@@H](NC(=O)[C@H](Cc1ccccc1)NC(=O)[C@H](CCC(=O)O)NC(=O)[C@H](CCC(=O)O)NC(=O)[C@H](C)NC(=O)[C@H](CCCNC(=N)N)NC(=O)[C@H](C)NC(=O)C(C)(C)NC(=O)[C@H](CC(=O)O)NC(=O)[C@H](CC(C)C)NC(=O)[C@H](Cc1ccc(O)cc1)NC(=O)[C@H](CCCCN)NC(=O)[C@H](CO)NC(=O)[C@H](Cc1ccc(O)cc1)NC(=O)[C@H](CC(=O)O)NC(=O)[C@H](CO)NC(=O)[C@@H](NC(=O)[C@H](Cc1ccccc1)NC(=O)[C@@H](NC(=O)CNC(=O)[C@H](CCC(N)=O)NC(=O)[C@H](CO)NC(=O)[C@@H](N)Cc1c[nH]cn1)[C@@H](C)O)[C@@H](C)O)C(C)C)C(=O)N[C@@H](CCC(=O)O)C(=O)N[C@@H](CO)C(=O)N[C@H](C(=O)O)[C@@H](C)O [dasiglucagon]
dose proportionality of AUC and Cmax ([1]; IV dose cohorts 0.03 to 1.5 mg, power model): dose-proportional
half-life ([1]; human, plasma, iv): ~18 min
Cmax ([1]; human, plasma, iv, 0.03 mg): 0.568 nM
Cmax ([1]; human, plasma, iv, 0.1 mg): 2.39 nM
Cmax ([1]; human, plasma, iv, 0.3 mg): 6.46 nM
AUC(0-inf) ([1]; human, plasma, iv, 0.6 mg): 4.63 nM·h
Cmax ([1]; human, plasma, iv, 0.6 mg): 10.2 nM
Cmax ([1]; human, plasma, iv, 1.5 mg): 57.9 nM
AUC(0-inf) ([1]; human, plasma, sc, 0.6 mg): 2.36 nM·h
AUC(0-t) ([1]; human, plasma, sc, 0.6 mg): 2.36 nM·h
Cmax ([1]; human, plasma, sc, 0.6 mg): 1.53 nM
bioavailability ([1]; human, plasma, sc, 0.6 mg): ~51%
half-life ([1]; human, plasma, sc, 0.6 mg): ~30 min
Median time to Cmax, glucose (plasma glucose [2]; IV 0.03 mg): 17.5 min
mean maximum glucose concentration (Cmax, glucose) (plasma glucose [2]; IV 0.03 mg, healthy volunteers): 135 mg/dL
Median time to Cmax, glucose (plasma glucose [2]; IV 1.5 mg): 42.5 min
mean maximum glucose concentration (Cmax, glucose) (plasma glucose [2]; IV 1.5 mg, healthy volunteers): 160 mg/dL
plasma glucose level after subcutaneous dosing (plasma glucose [2]; SC 0.6 mg, healthy volunteers): 172 mg/dL
Mean ΔΔHR (healthy volunteers [3]; IV 0.03 mg, 5 minutes postdose (lowest value)): –7.0 bpm
Mean ΔΔHR (healthy volunteers [3]; IV 0.6 mg, 24 hours postdose (highest value)): 7.5 bpm
effect on PR interval (healthy volunteers [3]; IV 0.03 to 1.5 mg): did not have a clinically relevant effect
effect on QRS duration (healthy volunteers [3]; IV 0.03 to 1.5 mg): did not have a clinically relevant effect
mean placebo-corrected change from baseline in heart rate (ΔΔHR) (healthy volunteers [3]; all studied IV doses 0.03 to 1.5 mg): < 10 bpm
Mean ΔΔQTcF (healthy volunteers [4]; IV 0.03 mg, 40 minutes postdose): -3.4 ms
Mean ΔΔQTcF (healthy volunteers [4]; IV 0.1 mg, 180 minutes postdose): 12.3 ms
treatment effect-specific intercept (healthy volunteers [5]): 0.8 ms
Emax (maximum estimated effect on ΔΔQTcF) (healthy volunteers [6]; Emax model, all IV data, P = 0.0137): 3.6 ms
treatment effect–specific intercept (healthy volunteers [6]; Emax model, not significant at the 0.1 level): -0.44 ms
ΔΔQTcF estimate at geometric mean Cmax (healthy volunteers [6]; IV 0.03 mg, n = 36 overall): 1.61 ms
ΔΔQTcF estimate at geometric mean Cmax (healthy volunteers [6]; IV 0.1 mg): 2.61 ms
ΔΔQTcF estimate at geometric mean Cmax (healthy volunteers [6]; IV 0.3 mg): 2.93 ms
ΔΔQTcF estimate at geometric mean Cmax (healthy volunteers [6]; IV 0.6 mg): 3.01 ms
ΔΔQTcF estimate at geometric mean Cmax (healthy volunteers [6]; IV 1.5 mg): 3.13 ms
EC50 (healthy volunteers [6]; read-out: amount that produces half the effect of Emax, Emax model, plasma concentration, not significant at the 0.1 level): 0.426 nM
participants who experienced nausea (healthy volunteers [7]; 0.6 mg SC cohort): 4 out of 6
participants who vomited (healthy volunteers [7]; 0.6 mg SC cohort): 3 out of 6
dizziness (healthy volunteers [7]; SC and IV dasiglucagon cohorts): 2 participants
extravasation (healthy volunteers [7]; SC and IV dasiglucagon cohorts): 2 participants
headache (healthy volunteers [7]; SC and IV dasiglucagon cohorts): 2 participants
nausea (healthy volunteers [7]; SC and IV dasiglucagon cohorts): 9 participants
vomiting (healthy volunteers [7]; SC and IV dasiglucagon cohorts): 4 participants
ECG-related TEAEs or TEAEs in the system organ class cardiac disorders (healthy volunteers [7]; all cohorts): no ECG-related TEAEs
participants reporting treatment-emergent AEs (TEAEs) (healthy volunteers [7]; all dasiglucagon cohorts, 14 out of 42): 33.3%
effect on vital signs or safety laboratory parameters (healthy volunteers [7]; in vivo): No effect
injection site reactions (healthy volunteers [7]; spontaneous pain (0.1 mg IV), hematoma (0.6 mg SC), both mild): Two injection site reactions
cross-reactivity of antibodies to endogenous glucagon (healthy volunteers [8]): no cross-reactivity
maximum concentrations observed in any clinical trial [9]: 5000 to 6000 pmol/L
effect on human cardiac ion channels in vitro [10]: no effect
potential for QTc prolongation in dogs (dogs): no potential for QTc prolongation
stability in aqueous solutions [11]: stable in aqueous solutions
Median time to plasma glucose recovery vs reconstituted lyophilized glucagon (plasma glucose [12]): comparable
